Bioassay records as filed in PubChem.
NRP1-CendR mod: alters CendR peptide binding to human NRP-1; FAM-RPARPAR peptide binding to NRP-1, fluorescence polarization; AID 602438; inhibition, % at 25 µM; hit rate 0.85% among 360,000; O14786;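 active = inhibition or corrected inhibition above about 18%, plus a signal ratio from 0.5 to 1.5, limit read from the data, passing the limit was not always enough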
Tn6 DDE FP: disrupts Tn6 cyclic peptide binding to fibrin D-Dimer-E complex; P02675; Fibrin DD(E) TRITC-Tn6 fluorescence polarization displacement; inhibition, % at 8.3 µM; hit rate 0.21% among 370,000;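 active = inhibition above a per-campaign cutoff: mean of compounds within control limits plus 3 SD, cut at about 15% in these data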
proKLK7 act: proKLK7 (human) activation, primary screen. P49862. purified proKLK7, EDANS-DABCYL substrate fluorescence; 100% is mature enzyme control, 0% vehicle. activation, % at 7 µM. hit rate 0.9% among 370,000;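 active = activation above the mean of all tested compounds plus 3 SD, computed per campaign excluding outliers beyond control limits, cut at about 13% in these data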
DDE Tn7 FP inh: disrupts Tn7 cyclic peptide binding to fibrin D-Dimer-E complex; AID 720508; hit rate 0.13% among 370,000; inhibition, % at 8.3 µM; FP displacement of FITC-Tn7 peptide from fibrin DD(E); 0% = median of compound wells per plate;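 active = inhibition above the mean of compounds falling within the control limits plus 3 SD of them, cut at about 14% in these data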
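Assay system: Fibrin-DD(E) protein isolated from polymerized human fibrin clots; read-out basis: percent inhibition; medium: Tris/NaCl/CaCl2 buffer, pH 7.8; signal: FP measurement; incubation: 10 min plus 3 h, room temperature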
CRFBP-R2 block: blocks CRF-induced signaling of the CRF-BP/CRF-R2 complex; inhibition, % at 11.8 µM; hit rate 0.59% among 350,000; HEK293 CRF-R2/CRF-BP, CRF-induced calcium fluorescence;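 active = inhibition of the ligand-induced calcium signal above about 50% at the single tested concentration, limit read from the data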
CRFBP-R2 agonist: CRF-BP/CRF-R2 complex agonism | HEK293 CRF-R2/CRF-BP, calcium dye fluorescence (FLIPR); percent of saturating CRF peptide response | activation, % at 13.2 µM | hit rate 0.46% among 350,000 | AID 588473;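 active = activation of at least 50%, plus an integration ratio under a set limit after plate pattern correction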
A number is an active result; - = inactive; . = not tested or not shown. A selection: hits, their analogues and other compounds. The true share with any hit is near 2.9%.

SMILES	NRP1-CendR mod	Tn6 DDE FP	proKLK7 act	DDE Tn7 FP inh	CRFBP-R2 block	CRFBP-R2 agonist
CCC(C)N(C(=O)CNc1nnnn1-c1ccccc1)C(C)CC (stereo not drawn)	.	-	-	-	.	.
CC(C)n1cnc2c(NCc3ccc(S(N)(=O)=O)cc3)nc(NCc3ccc(S(N)(=O)=O)cc3)nc21	32	-	-	-	-	-
CC(C)NC(=O)N(C)C[C@H]1Oc2ccc(NC(=O)Nc3ccc4c(c3)OCO4)cc2C(=O)N([C@H](C)CO)C[C@@H]1C	28.6	-	-	-	-	-
COc1cc(C2Nc3cccc4cccc(c34)N2)ccc1O	-	-	-	-	-	-
C=CCN1C(=O)[C@@H](CC(=O)NCc2cccs2)[C@]2(C(=O)OCC)CCCCC/C=C/12	.	-	-	-	.	.
COc1ccc2oc(-c3ccccc3)c(C(=O)O)c2c1	-	-	-	-	-	-
Cc1ccc(C)c(N2CCN(C(=O)c3cc4ccccn4n3)CC2)c1	21	.	.	.	-	119
O=S(=O)(CC1NCc2cc(F)ccc21)NCc1ccc(F)cc1 (stereo not drawn)	.	-	-	-	.	.
CCOC(=O)c1cn2nc(Oc3cccc(F)c3)ccc2n1	-	-	-	-	62	-
N#C/C(=C\c1ccc(-c2ccc(C(=O)O)cc2)o1)c1nc2ccccc2[nH]1	-	-	-	-	-	141
Cc1ccccc1N=Nc1c(N)[nH]n(-c2ccccc2)c1=O	.	-	-	-	.	.
COc1ccc(N=C2NC(=O)S/C2=C\c2ccc(N(C)C)cc2)cc1	-	-	-	-	-	98
Cc1ccc(S(=O)(=O)N2CCN(C(=O)COc3ccc(C)nc3[N+](=O)[O-])CC2)c(C)c1	-	-	-	-	78	-
COCCNC(=S)N(CCc1c(C)[nH]c2ccc(F)cc12)Cc1cccs1	31.9	-	-	-	-	-
CCCn1c(C)cc(C(=O)CSc2nc3nc(C)cc(C)n3n2)c1C	33	-	-	-	-	-
C[C@H]1[C@@H](C(=O)N2CCCC2)Cc2nc3ccccc3nc2C[C@@H]1c1ccccc1	.	-	-	-	.	.
CC1CCCN(Cc2c(O)ccc3c2O/C(=C\c2ccco2)C3=O)C1 (stereo not drawn)	-	-	-	-	-	-
O=C1C=C(c2cccc3c2Oc2ccccc2S3)C[C@@H](c2ccc(Cl)cc2)C1	29	-	-	-	-	-
O=C(Nc1ccc(F)cc1Cl)C1CCCN1S(=O)(=O)c1cccc2cccnc12 (stereo not drawn)	.	-	-	-	.	.
COc1ccc(C)cc1NC(=O)c1ccccc1NS(=O)(=O)c1ccc(Cl)s1	-	-	-	-	65.2	-
CC(=O)C(C(c1ccccc1)N1CCCc2ccccc21)N1CCOCC1 (stereo not drawn)	24	-	-	-	-	-
O=[N+]([O-])c1cc(-c2csc(NCCc3nc4cc(C(F)(F)F)ccc4n3CCCO)n2)ccc1Cl	28.4	-	-	-	-	-
COc1ccc(S(=O)(=O)NC2CC2)cc1Br	27	-	-	-	-	-
COc1ccc(C(=O)N(c2ccccc2)C2C=CS(=O)(=O)C2)cc1 (stereo not drawn)	-	-	-	-	52.1	-
C=CCN=C(NC#N)SCc1ccccc1	35.6	-	-	-	-	-
SMILES	NRP1-CendR mod	Tn6 DDE FP	proKLK7 act	DDE Tn7 FP inh	CRFBP-R2 block	CRFBP-R2 agonist
CC1(C)CC[C@]2(C(=O)O)CC[C@]3(C)C(=CC[C@@H]4[C@@]5(C)CC[C@H](O[C@@H]6O[C@H](C(=O)O)[C@@H](O)[C@H](O[C@@H]7OC[C@H](O)[C@H](O)[C@H]7O)[C@H]6O)C(C)(C)[C@@H]5CC[C@]43C)[C@@H]2C1	-	-	-	-	-	255.9
CO[C@H]([C@H](C)/C=C/N(C)C=O)[C@@H](C)C(=O)CC[C@H](C)[C@H](O)[C@H](C)[C@H]1OC(=O)/C=C/C(C)=C/C[C@H](O)C[C@@H]2C=CC[C@@H](C[C@H](OC)[C@@H](C)[C@@H](OC)C[C@@H](OC)[C@@H]1C)O2	.	-	.	-	.	.
COc1ccc(-n2c(C)cc(C(=O)CSc3ccc(NC(C)=O)cc3)c2C)cc1	42.4	-	-	-	-	-
Cc1ccc(OCCC(=O)OCC(=O)c2c(N)n(CC(C)C)c(=O)n(C)c2=O)cc1	17.4	-	-	-	-	-
Cc1ccc(S(=O)(=O)N2[C@@H](c3ccc(C(C)(C)C)cc3)C(C(=O)O)=CC[C@H]2c2ccc(Cl)c(Cl)c2)cc1	-	-	-	-	-	-
CCCSc1cc(NCCOC(=O)CCC)c([N+](=O)[O-])c2nonc12	-	-	-	-	-	-
CCOC(=O)C1Nc2ccccc2C2C(O)C(O)CC12 (stereo not drawn)	27	-	-	-	-	-
CCOC(=O)c1cc(-c2ccc(C)cc2)nc2nc(SC)[nH]c(=O)c12	-	-	-	-	-	-
CC(=O)Nc1ccc(S(=O)(=O)NCC2CC3CCC2C3)cc1 (stereo not drawn)	-	-	-	-	-	-
COC(=O)C1CN(Cc2ccc(F)cc2)CCS(=O)(=O)N1Cc1ccc(OC)cc1 (stereo not drawn)	.	-	-	-	.	.
CC(=Nc1ccc(Cl)cc1N)c1c(O)cc(C)oc1=O	.	-	-	-	.	.
O=C(Cc1ccccc1)N1CCN=C1SCc1ccc([N+](=O)[O-])cc1	-	-	-	-	-	-
CC1CC1c1ccc(/C=C(\C#N)C(=O)Nc2cccc(Cl)c2Cl)o1 (stereo not drawn)	-	-	-	-	-	58.5
O=C1CCC[C@@H]2Cc3nc4cc5c(cc4cc3[C@@H]3CCN1[C@H]23)OCO5	24	-	-	-	-	-
COc1ccc(CN(C)C(C#Cc2ccccc2)Cc2ccccc2)c(OC)c1 (stereo not drawn)	.	-	-	-	.	.
CCC[C@H](/C=C/C(=O)OC(C)(C)C)Sc1ccc(OC)cc1	.	-	-	-	.	.
N/C(=N\OC(=O)c1cccs1)C1(c2ccc(Cl)cc2Cl)CC1	37	-	-	-	-	-
Cc1cc(=O)oc2n[nH]c(-c3ccccc3)c12	-	-	-	-	-	-
Cc1ccc(NC(=S)NNc2ncc(C(F)(F)F)cc2Cl)c(C)c1	-	-	-	-	-	-
N#CNC(=Nc1cccc(F)c1)SCc1ccccc1	-	-	-	-	63.7	-
CCOc1cc2c(cc1/C=C/c1noc(C)c1[N+](=O)[O-])OC(C)C2 (stereo not drawn)	-	-	-	-	-	193
Cc1cc(C)nc(NC(=S)N2CCN(c3ccc(Cl)c(Cl)c3)CC2)c1	.	-	.	-	.	.
COc1ccccc1NC(=O)c1ccccc1Oc1ccccc1	26	-	-	-	-	-
O=C(c1ccc(Cl)c(Cl)c1)N1CCC(Oc2cccnc2)CC1	.	-	-	-	.	.
COc1ccc2[nH]cc(C(=O)CN3CCCCC3)c2c1	-	-	-	-	-	59.1
CC(=O)Nc1cc(C(C)C)c(O)c(C(C)C)c1	-	-	-	-	-	-
O=C(OC12CCCN(C1)/C(=C/c1cccc(Cl)c1)C2)C1CCCCC1 (stereo not drawn)	.	-	-	-	.	.
COc1ccc(NC(=O)Nc2ccc3c(c2)OCO3)c(C)c1	-	-	-	-	53	-
